Measured values: paper PMC10099993 (Clinical Pharmacology in Drug Development, 2022)
Where “and” joins values, the source holds several entries; their conditions need not be identical. Identical values can stand only once. Like-named read-outs stand apart in the source and are kept apart here.

What was measured:
[1] = Mass balance study, single oral dose of [14C]-pexidartinib 400 mg; assay type: in vivo, human; conditions: for Percent of Radioactive Dose, feces: pooled feces
How it was run: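 Eight healthy men, 19–55 y, BMI 19–32 kg/m2. Single oral 400 mg (150 μCi) 14C suspension with ~50 mL water after ≥8 h fast, fasting ≥4 h after dosing. Confined ≥168 h; urine and feces collected up to 240 h. Total radioactivity by scintillation counting. Parent in plasma by validated LC-MS/MS. Radio-LC-MS profiling of metabolites. Noncompartmental PK.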

[2] = assay type: in vivo, human; conditions: for half-life / Cmax: human, plasma; for half-life: oral; for Cmax: po; for dose-normalized AUCinf, geometric LS mean / dose-normalized AUClast, geometric LS mean / dose-normalized Cmax, geometric LS mean: ANOVA
How it was run: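 Healthy adults of both sexes, 18–60 y, BMI 18–30 kg/m2. Randomized three-period crossover (sequences ABC/BCA/CAB), with a single fasted oral dose and 240 mL water on day 1 of each period and a 10-day washout. Plasma sampled 0.5–144 h postdose and analysed by validated LC-MS/MS. Noncompartmental PK. Mixed-effects ANOVA on dose-normalized ln Cmax/AUC versus the 400 mg reference. Power model: 90% CI of slope against the 80–120% interval.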

rCYP3A4 = rCYP3A4 (Homo sapiens, UniProt P08684); experiment: In vitro metabolic enzyme identification, recombinant human CYP incubation; assay type: in vitro ADME; conditions: 1 μM pexidartinib, NADPH, 37°C, 30 minutes
How it was run: (§1)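 1 μM test compound incubated with a panel of recombinant human CYPs (1A2, 2B6, 2C8, 2C9, 2C19, 2D6, 3A4, 3A5) plus NADPH at 37°C for 30 minutes. Parent loss measured by LC-MS/MS.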

rCYP3A5 = rCYP3A5 (Homo sapiens, UniProt P20815); experiment: as above; assay type: in vitro ADME; conditions: 1 μM pexidartinib, NADPH, 37°C, 30 minutes
How it was run: as §1

cytochrome P450 (CYP) 3A = conditions: previous pharmacokinetic analyses ref 4; cited from earlier work
CYP2C9 = conditions: previous pharmacokinetic analyses ref 4; cited from earlier work
[3] = following oral administration; background statement, no reference given; cited from earlier work
[4] = male, human, plasma, po, 400 mg
[5] = single oral [14C]-pexidartinib 400 mg
[6] = single oral [14C]-pexidartinib 400 mg, N = 8, median (range)
[7] = across all three dose levels, 90%CI
[8] = dose-proportionality study, 18 subjects
[9] = pexidartinib 200 mg vs 400 mg (400 mg reference)
[10] = pexidartinib 400 mg vs 600 mg (400 mg reference)

Chain of rCYP3A5 (P20815 whole entry): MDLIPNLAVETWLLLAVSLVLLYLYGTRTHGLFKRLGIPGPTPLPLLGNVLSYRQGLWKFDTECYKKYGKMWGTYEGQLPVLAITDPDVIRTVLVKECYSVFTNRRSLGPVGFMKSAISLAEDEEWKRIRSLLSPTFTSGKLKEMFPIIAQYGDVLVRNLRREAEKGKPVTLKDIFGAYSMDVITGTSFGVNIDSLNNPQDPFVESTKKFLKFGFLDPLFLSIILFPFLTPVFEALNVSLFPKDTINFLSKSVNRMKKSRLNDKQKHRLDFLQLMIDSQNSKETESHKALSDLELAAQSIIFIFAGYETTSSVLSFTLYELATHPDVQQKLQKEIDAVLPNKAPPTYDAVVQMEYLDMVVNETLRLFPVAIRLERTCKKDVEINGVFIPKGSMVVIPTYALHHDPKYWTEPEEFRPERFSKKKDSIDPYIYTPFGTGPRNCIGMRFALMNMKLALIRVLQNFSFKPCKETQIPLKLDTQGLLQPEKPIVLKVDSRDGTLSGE
Chain of rCYP3A4 (P08684 whole entry): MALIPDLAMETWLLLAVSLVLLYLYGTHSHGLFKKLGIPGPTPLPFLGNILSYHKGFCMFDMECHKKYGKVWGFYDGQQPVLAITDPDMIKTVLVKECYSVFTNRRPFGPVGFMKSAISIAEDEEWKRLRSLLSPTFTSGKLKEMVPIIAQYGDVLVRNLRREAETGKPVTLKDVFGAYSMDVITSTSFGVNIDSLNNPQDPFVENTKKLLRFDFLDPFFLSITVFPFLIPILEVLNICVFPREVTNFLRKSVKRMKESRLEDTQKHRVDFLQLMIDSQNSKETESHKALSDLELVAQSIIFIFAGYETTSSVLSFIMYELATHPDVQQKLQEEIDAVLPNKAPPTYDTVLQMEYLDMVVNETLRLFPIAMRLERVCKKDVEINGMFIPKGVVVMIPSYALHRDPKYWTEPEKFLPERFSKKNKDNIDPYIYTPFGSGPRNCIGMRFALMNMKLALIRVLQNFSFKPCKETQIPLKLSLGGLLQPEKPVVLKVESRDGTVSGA

In the case of `FC(F)(F)c1ccc(CNc2ccc(Cc3c[nH]c4ncc(Cl)cc34)cn2)cn1` [Pexidartinib], the “time of peak pexidartinib and total radioactivity” value ([1]; after the oral dose, pexidartinib and total radioactivity together) is reported as 1.75 to 2.0 h, the “severity of TEAEs” value ([1]; all events, mass balance study) is reported as “mild (grade 1)” and the oral bioavailability ([1]; inferred from 44% of dose excreted unchanged in feces) is reported as “moderate”. The Cmax [1, 4] was 2920 ng/mL, the Tmax [1, 4] was 1.75 h and the half-life [1, 4] was 28.7 h. The AUC(0-t) ([1]; male, human, plasma, po, 400 mg, AUClast, pexidartinib in plasma, single oral [14C]-pexidartinib 400 mg, N = 8, mean (CV%)) was 60400 ng·h/mL, the “TEAE deemed by the investigator to be related to pexidartinib treatment” value ([1]; mass balance study) was “Diarrhea” and the “TEAE leading to death, serious adverse event, or discontinuation” value ([1]; mass balance study, 8 subjects) was “No subject”. The “number of TEAEs” value ([1]; mass balance study, 8 subjects) was “four”, the “administered radioactivity recovered in the feces” value ([1]; over 240 hours, single oral [14C]-pexidartinib 400 mg) was 64.8% and the “administered radioactivity recovered in the urine” value ([1]; over 240 hours, single oral [14C]-pexidartinib 400 mg, listed as [^14C]‐pexidartinib) was 27.4%. The “administered radioactivity recovered in the urine” value ([1]; over 240 hours, single oral [14C]-pexidartinib 400 mg, listed as pexidartinib) was greater than 20%, the “share of total radioactivity in the plasma” value ([1]; plasma, single oral [14C]-pexidartinib 400 mg) was 34.9% and the “Percent of Radioactive Dose, feces” value [1, 5] was 44%. For the same compound, the “Percent of Radioactive Dose, feces” value ([1]; single oral [14C]-pexidartinib 400 mg, listed as pexidartinib) was 44.0%, the “Percent of Radioactive Dose, urine” value ([1]; pooled urine, single oral [14C]-pexidartinib 400 mg) was “no detectable” and the “AUC0-24 of total plasma radioactivity relative to plasma pexidartinib” value [1, 5] was “approximately 2 fold”. For the same compound, the “AUClast of total radioactivity in plasma relative to pexidartinib in plasma” value [1, 5] was 3 fold, the “Cmax of total plasma radioactivity relative to plasma pexidartinib” value [1, 5] was “approximately 2 fold” and the “Tmax, total radioactivity in plasma” value [1, 6] was 2.0 (1.5, 3.0) h. The “Tmax, total radioactivity in whole blood” value [1, 6] was 2.0 (1.5, 3.0) h, the “dose proportionality by power model” value ([2]; 200-600 mg, 90%CIs overlapped the 0.80-1.20 acceptance interval) was “inconclusive” and the “slope estimate for AUClast versus dose (power model)” value [2, 7] was 0.85 (90%CI 0.77, 0.92). For the same compound, the “slope estimate for Cmax versus dose (power model)” value [2, 7] was 0.83 (90%CI 0.74, 0.91) and 0.83 (90%CI, 0.74, 0.91), the “severity of TEAEs” value ([2]; all TEAEs, dose-proportionality study) was “grade 1” and the “TEAE leading to death, serious adverse event, or discontinuation” value [2, 8] was “No subject”. The “subjects who experienced TEAEs” value [2, 8] was “four”, the half-life [2] was 24.8 to 26.7 h and the half-life ([2]; 600 mg) was 24.8 h. For the same compound, the Cmax ([2]; 200 mg) was 2490 ng/mL, the Cmax ([2]; 400 mg) was 4660 ng/mL and the Cmax ([2]; 600 mg) was 6030 ng/mL. The “dose-normalized AUCinf, geometric LS mean ratio (90%CI)” value [2, 9] was 101.3 (93.5, 109.7) %, the “dose-normalized AUClast, geometric LS mean ratio (90%CI)” value [2, 9] was 101.3 (93.5, 109.8) % and the “dose-normalized Cmax, geometric LS mean ratio (90%CI)” value [2, 9] was 105.9 (96.8, 115.8) %. The “dose-normalized AUCinf, geometric LS mean” value ([2]; pexidartinib 200 mg, n = 18) was 209.4 ng·h/mL/mg, the “dose-normalized AUClast, geometric LS mean” value ([2]; pexidartinib 200 mg, n = 18) was 204.1 ng·h/mL/mg and the “dose-normalized Cmax, geometric LS mean” value ([2]; pexidartinib 200 mg, n = 18) was 11.7 ng/mL • mg. For the same compound, the “t1/2, pexidartinib in plasma” value ([2]; pexidartinib 200 mg, n = 18, mean (SD)) was 25.5 (5.2) h, the “dose-normalized AUCinf, geometric LS mean ratio (90%CI)” value [2, 10] was 83.7 (77.3, 90.7) % and the “dose-normalized AUClast, geometric LS mean ratio (90%CI)” value [2, 10] was 84.1 (77.6, 91.2) %. For the same compound, the “dose-normalized Cmax, geometric LS mean ratio (90%CI)” value [2, 10] was 86.3 (79.0, 94.4) %, the “dose-normalized AUCinf, geometric LS mean” value ([2]; pexidartinib 400 mg, n = 18) was 206.8 ng·h/mL/mg and the “dose-normalized AUClast, geometric LS mean” value ([2]; pexidartinib 400 mg, n = 18) was 201.4 ng·h/mL/mg. For the same compound, the “dose-normalized Cmax, geometric LS mean” value ([2]; pexidartinib 400 mg, n = 18) was 11.0 ng/mL • mg, the “dose-normalized AUCinf, geometric LS mean” value ([2]; pexidartinib 600 mg, n = 18) was 173.2 ng·h/mL/mg and the “dose-normalized AUClast, geometric LS mean” value ([2]; pexidartinib 600 mg, n = 18) was 169.4 ng·h/mL/mg. The “dose-normalized Cmax, geometric LS mean” value ([2]; pexidartinib 600 mg, n = 18) was 9.5 ng/mL • mg, the substrate loss (rCYP3A4) was 100 % loss and the substrate loss (rCYP3A5) was 100 % loss. For the same compound, the “effect on CYP3A” value (cytochrome P450 (CYP) 3A) was “moderate inducer”, the “effect on CYP2C9” value (CYP2C9) was “weak inhibitor” and the “time of maximum plasma concentrations” value [3] was “approximately 2.5 hours”.
